The nature of data set [1]: Metabolic stability in rat liver microsomes assessed as parent compound remaining after 10 mins. The conditions noted are these: read-out: Stability. It counts as ADME, microsome. The procedure, abridged:
(§1)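 Compound at 3 μM was incubated with human or rat liver microsomes, and the percentage of parent compound remaining was measured after 10 min.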

In data set [2] the test system is MT2. The data set can be described thus: Cytotoxicity against human MT2 cells assessed as decrease in cell viability after 3 days […]. It counts as functional. Conditions: MT2, 72 h.
Data set [3] in a line: Metabolic stability in human liver microsomes assessed as parent compound remaining after 10 mins. In kind it is ADME, microsome. Conditions: read-out: Stability. In outline: as §1
The test system of data set [4] is Human immunodeficiency virus 1. Briefly: Antiviral activity against ENV pseudotyped CCR5-tropic HIV1 […] infected in human HeLa67 cells after 3 days by luciferase reporter gene assay. In kind it is functional, organism-based. The conditions noted are these: Human immunodeficiency virus 1, HeLa67, 72 h. The procedure, abridged: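 Single-cycle infection with env-deleted, luciferase-reporter HIV-1 pseudotyped with the JRFL (CCR5) envelope, supplied by transfection; viral titers normalized by luminescence without compound. HeLa 67 cells were infected in the presence of compounds given as 3-fold serial dilutions made from 30 mM DMSO stocks.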

A short description of data set [5]: Permeability in human Caco2 cells. In kind it is ADME, cell-based. The conditions noted are these: Caco-2, read-out: permeability.

The structures appear in SMILES notation.

With `COCc1ncn(-c2ncc(OC)c3c(C(=O)C(=O)N4CCN(C(=O)c5ccccc5)CC4)c[nH]c23)n1`, the remaining at 10 min in data set [1] is 95%; in data set [3] it was 97%. Also, the half-maximal cytotoxic concentration (CC50) in data set [2] was more than 300000 nM. In addition, the EC50 in data set [4] is 0.09 nM. In addition, the Papp in data set [5] was less than 1.5 ×10⁻⁶ cm/s.
The matching figures for `COc1cnc(-n2cncn2)c2[nH]cc(C(=O)C(=O)N3CCN(C(=O)c4ccccc4)[C@H](C)C3)c12`: 95%, 95%, more than 300000 nM, 0.08 nM and 21.9 ×10⁻⁶ cm/s.
For `COc1cnc(-n2cc(C)nn2)c2[nH]cc(C(=O)C(=O)N3CCN(C(=O)c4ccccc4)CC3)c12`, in that order: 84%, 94%, more than 300000 nM, 0.06 nM and 16.6 ×10⁻⁶ cm/s.
With `COc1cnc(-n2ccc(CN(C)C)n2)c2[nH]cc(C(=O)C(=O)N3CCN(C(=O)c4ccccc4)CC3)c12`, the remaining at 10 min in data set [1] and in data set [3] was 100% throughout. Besides, the CC50 in data set [2] is more than 150000 nM. The EC50 in data set [4] came to 0.27 nM. Also, in data set [5], the Papp is 1.5 to 4.1 ×10⁻⁶ cm/s.
For `COc1cnc(-n2cnc(SC)n2)c2[nH]cc(C(=O)C(=O)N3CCN(C(=O)c4ccccc4)CC3)c12`, the figures for the remaining at 10 min in data set [1] and in data set [3] were 91% and 68%, respectively. The CC50 in data set [2] is more than 300000 nM. In data set [4], this compound came in with an EC50 of 0.03 nM. For the same compound, in data set [5], the Papp was less than 1.5 ×10⁻⁶ cm/s.
For the compound `COc1cnc(-n2ncnc2C)c2[nH]cc(C(=O)C(=O)N3CCN(C(=O)c4ccccc4)CC3)c12`, the values for the remaining at 10 min in data set [1] and in data set [3] were 95% and 99%, respectively. For the same compound, in data set [2], the CC50 was more than 300000 nM. Also, the EC50 in data set [4] came out at 4.07 nM. Further, the Papp in data set [5] stood at 9.6 ×10⁻⁶ cm/s.
In the case of `CNC(=O)c1ccn(-c2ncc(OC)c3c(C(=O)C(=O)N4CCN(C(=O)c5ccccc5)CC4)c[nH]c23)n1`, the results for the remaining at 10 min in data set [1] and in data set [3] were 81% and 87%, respectively. Further, the CC50 in data set [2] is 166000 nM. In data set [4], the EC50 came to 0.05 nM. The Papp in data set [5] was less than 1.5 ×10⁻⁶ cm/s.
`CCN(CC)CCNc1ncn(-c2ncc(OC)c3c(C(=O)C(=O)N4CCN(C(=O)c5ccccc5)CC4)c[nH]c23)n1`: the remaining at 10 min in data set [1] was found to be 100%; in data set [3], 87%. Besides, the CC50 in data set [2] was more than 300000 nM. This compound also came in with an EC50 in data set [4] of 1.04 nM. Also, the Papp in data set [5] was less than 1.5 ×10⁻⁶ cm/s.
For `COc1cnc(-n2cnc(N)n2)c2[nH]cc(C(=O)C(=O)N3CCN(C(=O)c4ccccc4)[C@H](C)C3)c12`, the remaining at 10 min in data set [1] amounted to 99%; in data set [3], 95%. Also, in data set [2], the CC50 is more than 300000 nM. This compound showed a half-maximal effective concentration (EC50) in data set [4] of 0.17 nM. Further, the Papp in data set [5] was less than 1.5 ×10⁻⁶ cm/s.
As for `COc1cnc(-n2cc(F)cn2)c2[nH]cc(C(=O)C(=O)N3CCN(C(=O)c4ccccc4)CC3)c12`, the remaining at 10 min in data set [1] came to 83%; in data set [3], 77%. In addition, the CC50 in data set [2] is 75000 nM. The same compound showed an EC50 in data set [4] of 0.03 nM. Further, the Papp in data set [5] worked out at 19.5 ×10⁻⁶ cm/s.
On to `COc1cnc(-n2nccc2C)c2[nH]cc(C(=O)C(=O)N3CCN(C(=O)c4ccccc4)CC3)c12`, for which the remaining at 10 min in data set [1] is 100%; in data set [3], 94%. Also, the CC50 in data set [2] is more than 300000 nM. In data set [4], this compound displayed an EC50 of 1.43 nM. Also, the Papp in data set [5] is 21.6 ×10⁻⁶ cm/s.

(Values after ChEMBL document CHEMBL4130629 (J Med Chem, 2018).)
